B2AR ag: beta2AR agonists driving receptor internalization, primary screen, cell-based, FAP fluorogen, flow cytometry. Beta-2 adrenergic receptor (Homo sapiens), P07550. Am2.2-beta2AR cells. response, % (no concentration beside the values). 340,000 compounds, 0.43% hits. AID 504454, 2011;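 active means response above a set limit, near 3 SD of response in nonfluorescent compounds, cut at about 42% in these data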
PfGluPho inh: PfG6PD enzyme inhibitors, primary screen, biochemical, fluorescence intensity, uHTS; PfGluPho enzyme, NADPH resazurin-diaphorase fluorescence; inhibition, % at 20 µM; 350,000 compounds, 0.78% hits; AID 504690, 2011;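 active means inhibition reaching at least a set limit at 20 µM in the primary screen, cut at about 59% in these data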
MC4R antagonist: MC4R antagonists of cAMP signaling, primary screen, cell-based, TR-FRET, antagonist arm of biased-ligand search; Melanocortin receptor 4 (Homo sapiens), P32245; MC4R-expressing cells, MTII-stimulated cAMP, LANCE TR-FRET; inhibition, % at 6.5 µM; 360,000 compounds, 0.48% hits; AID 540295, 2011;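 active means inhibition above its plate's cutoff, the mean of tested wells on that plate plus 3 SD, cut at about 29% in these data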
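Material – human MC4R-expressing U2OS cells · Repeats – no replicates · Detection – TR-FRET with Eu-cAMP and labeled anti-cAMP, 671 nm · Times – compound 30 min, challenge 1 h, detection 1 h · Compound – single nominal compound dose of 6.5 µM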
MC4R ag barr: MC4R agonists recruiting beta-arrestin, primary screen, cell-based, luminescence, agonist arm of biased-ligand search | activation, % at 8.9 µM | 360,000 compounds, 0.98% hits | Melanocortin receptor 4 (Homo sapiens), P32245 | AID 540308, 2011 | U2OS MC4R beta-arrestin complementation; percent of melanotan II response, DMSO zero;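 active means activation above a per-plate cutoff, the mean activation of sample wells on that plate plus 3 SD, cut at about 8% in these data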
ABHD5 PLIN5 PPI: ABHD5-PLIN5 interaction inhibitors, primary screen, cell lysate, split luciferase complementation, luminescence; Split G. princeps luciferase complementation, 4 h; 360,000 compounds, 0.78% hits; AID 602281, 2012; Perilipin-5 (Homo sapiens) + 1-acylglycerol-3-phosphate O-acyltransferase ABHD5 (Homo …; inhibition, % at 4 µM;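 active means inhibition above the mean inhibition across every tested compound plus 3 SD, cut at about 22% in these data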
MC4R barr conf: MC4R beta-arrestin agonists, retest, confirmation, cell-based, luminescence, U2OS | shares compounds with MC4R ag barr | U2OS MC4R beta-arrestin recruitment; scaled DMSO 0%, Melanotan II 100% | activation, % at 8.9 µM | 2,400 compounds, 31% hits | AID 602192, 2012;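 active means mean activation across replicates above the hit cutoff set in the earlier primary screen, cut at about 8% in these data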
MOR-DOR barr ag: agonists of MOR-DOR heterodimerization, counter-screen for MC4R biased agonist project, cell-based, luminescence | shares compounds with MC4R ag barr | U2OS PathHunter beta-arrestin, beta-gal luminescence; percent of deltorphin B response, DMSO zero | activation, % at 9.2 µM | 2,400 compounds, 5.8% hits;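 active means mean activation across replicates exceeds the hit threshold derived in the earlier primary screen, cut at about 18% in these data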
Target sequence (P35372 whole entry, looked up): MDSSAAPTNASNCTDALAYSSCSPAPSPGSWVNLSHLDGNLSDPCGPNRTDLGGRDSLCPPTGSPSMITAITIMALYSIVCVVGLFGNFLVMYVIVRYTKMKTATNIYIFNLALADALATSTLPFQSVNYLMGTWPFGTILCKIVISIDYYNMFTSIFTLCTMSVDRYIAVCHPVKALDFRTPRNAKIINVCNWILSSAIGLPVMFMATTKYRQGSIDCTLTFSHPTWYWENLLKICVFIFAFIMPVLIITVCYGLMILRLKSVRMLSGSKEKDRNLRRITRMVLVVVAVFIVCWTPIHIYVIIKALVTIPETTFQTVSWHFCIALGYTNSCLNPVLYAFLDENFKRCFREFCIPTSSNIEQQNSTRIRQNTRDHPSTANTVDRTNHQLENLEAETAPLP
Target sequence (P41143 whole entry, looked up): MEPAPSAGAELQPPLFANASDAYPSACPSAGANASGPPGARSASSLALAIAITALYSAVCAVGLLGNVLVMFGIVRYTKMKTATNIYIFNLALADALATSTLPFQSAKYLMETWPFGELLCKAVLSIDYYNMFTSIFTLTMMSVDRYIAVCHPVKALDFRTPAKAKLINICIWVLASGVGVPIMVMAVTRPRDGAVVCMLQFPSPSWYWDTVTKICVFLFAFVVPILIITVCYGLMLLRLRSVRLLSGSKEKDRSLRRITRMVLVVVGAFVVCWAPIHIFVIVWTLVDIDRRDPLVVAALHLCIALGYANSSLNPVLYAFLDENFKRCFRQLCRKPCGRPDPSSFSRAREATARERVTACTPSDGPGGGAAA
Of the large screens only hits and unclear results are named; the others gave an inactive call (follow-up assays come after a bar, where shown); ! = not confirmed by another sample. In the library only some 3% were active in any assay of this set; here they are far more common.

O=S(=O)(c1ccc2nc(-c3ccccc3)[nH]c2c1)N1CCN(c2cccc(Cl)c2)CC1	MC4R ag barr 15 | MC4R barr conf inactive | MOR-DOR barr ag inactive
Cc1c(C(=O)Nc2cccc([N+](=O)[O-])c2)csc1-c1ccccc1	MC4R ag barr 14 | MC4R barr conf inactive | MOR-DOR barr ag inactive
O=C1COc2ccc(C(=O)COC(=O)c3sc4ccccc4c3Cl)cc2N1	MC4R ag barr 12 | MC4R barr conf inactive | MOR-DOR barr ag inactive
COc1ccc(CCN(CC(=O)NCc2ccc(F)cc2)C(=O)c2snc(C(N)=O)c2N)cc1OC	none
O=C(COC(=O)c1nn(-c2ccccc2C(F)(F)F)cc1O)c1ccc(OC(F)F)cc1	MC4R ag barr 11 | MC4R barr conf inactive | MOR-DOR barr ag inactive
Cc1ccc(-c2noc(CCC(=O)Nc3ccccc3C)n2)cc1	none
CCc1ccc(C2CC3C(CN2S(=O)(=O)c2ccc(C)cc2)C(=O)CC(c2ccc(CC)cc2)N3S(=O)(=O)c2ccc(C)cc2)cc1 (configuration not stated)	none (no result: B2AR ag, PfGluPho inh, MC4R antagonist, MC4R ag barr)
COC(=O)c1ccccc1NC(=O)COC(=O)/C=C/c1cccs1	MC4R ag barr 20.2 | MC4R barr conf inactive | MOR-DOR barr ag inactive
Clc1ccc(CN2CCc3c([nH]c4ccccc34)C2)cc1Cl	MC4R ag barr 15 | MC4R barr conf 45 | MOR-DOR barr ag 23
CCc1ccc(C2CC(c3ccc(F)cc3)Nc3nc(N)nn32)cc1 (configuration not stated)	MC4R ag barr 25 | MC4R barr conf 17 | MOR-DOR barr ag inactive
CCCNC(=O)c1cc(C2CCCCN2C(=O)c2ccc(OC)cc2)on1 (configuration not stated)	none (no result: B2AR ag, PfGluPho inh)
Oc1ccc(Nc2ncnc3scc(-c4ccccc4)c23)cc1	MC4R ag barr 12.5 | MC4R barr conf inactive | MOR-DOR barr ag inactive
Cc1ccc(NC(=O)OCc2cc(-c3ccccc3)on2)cc1	MC4R ag barr 11 | MC4R barr conf inactive | MOR-DOR barr ag inactive
OC[C@@H]1CN(Cc2ccc(F)cc2)C[C@H](n2cnc3c(NCc4ccc(F)cc4)ncnc32)O1	none (no result: B2AR ag, PfGluPho inh)
COc1cc([N+](=O)[O-])c2nc(C(=O)O)ccc2c1	none
O=C(Nc1nnc(C2CC2)s1)c1ccc(Cl)c(S(=O)(=O)N2CCc3ccccc3C2)c1	MC4R ag barr 11 | MC4R barr conf inactive | MOR-DOR barr ag inactive
CCN(CC)C(=O)c1cccc(NC(=O)C2CCN(C(=O)c3cccs3)CC2)c1	none
Cc1cccc(NC(=S)NC(C)CCc2ccccc2)c1 (configuration not stated)	MC4R ag barr 21 | MC4R barr conf inactive | MOR-DOR barr ag inactive
COc1ccc(C(C[N+](=O)[O-])c2c(C)cc3ccccn23)cc1 (configuration not stated)	none
COc1ccc(C(C(=O)NC2CCCC2)N(C(=O)c2ccco2)c2cc3c(cc2C(C)=O)OCO3)cc1OC (configuration not stated)	none
CCOCCOC(=O)c1ccc(-n2cnc(C)n2)nc1	none
NC(c1csc(NC(=O)Nc2cccc(Cl)c2)n1)C1CCCCC1 (configuration not stated)	MC4R ag barr 13.2 (no result: B2AR ag, PfGluPho inh) | MC4R barr conf 20.0 | MOR-DOR barr ag inactive
CC(/C=C/c1ccccc1F)=N\NC(=O)c1ccc(Cl)cc1	none
CCOC(=O)/C(C#N)=C(C)/C=C1\Sc2ccccc2N1CC	MC4R ag barr 18 | MC4R barr conf 15 | MOR-DOR barr ag inactive
COc1ccc(C(CNc2nc(-c3cccnc3)nc3ccccc23)N(C)C)cc1 (configuration not stated)	none
O=Nc1c(O)n(Cc2cccc(C(F)(F)F)c2)c2ccccc12	MC4R ag barr 11 | MC4R barr conf inactive | MOR-DOR barr ag inactive
CN(CCc1ccccc1)C(C(=O)Nc1ccc2c(c1)OCCO2)C1CC1 (configuration not stated)	none (no result: B2AR ag, PfGluPho inh, MC4R antagonist, MC4R ag barr)
CCc1ccccc1OCC(=O)Nc1cc(S(=O)(=O)N(CC)CC)ccc1N1CCOCC1	none
CCOc1cc(S(=O)(=O)Nc2ccccc2CC)ccc1Cl	none
CN1CCN(C(=O)c2cccc3c(-c4ccc(F)c(F)c4)coc23)CC1	none (no result: B2AR ag, PfGluPho inh)
Cc1nn(Cc2c(F)c(F)c(F)c(F)c2F)c(C)c1NC(=O)c1cccc(COc2ccccc2Cl)c1	MC4R ag barr 17 | MC4R barr conf inactive | MOR-DOR barr ag inactive
O=S(=O)(NCC1CCCO1)c1cc(Cl)ccc1Br (configuration not stated)	none
O=C(NCc1ccccc1CN1CCCC1)C1CCN(C(=O)c2ccc(F)cc2)CC1	none
CSCCC(NC(=O)c1ccccc1)C(=O)N/N=C(\C)c1ccccc1 (configuration not stated)	none
Cc1cccc(-c2n[nH]c(=S)n2C)c1	none
Brc1ccc(Nc2nc(-c3cccnc3)cs2)cc1	none
S=c1[nH]cc(-c2ccc(Cl)cc2)n1Cc1ccccc1	MC4R ag barr 19 | MC4R barr conf inactive | MOR-DOR barr ag inactive
CCCOc1ccc(/C=C/c2[nH]c(=O)[nH]c(=O)c2[N+](=O)[O-])cc1OCC	none
COc1cccc(CC2(CO)CCCN(Cc3[nH]c4ccc(C)cc4c3C)C2)c1 (configuration not stated)	MC4R ag barr 11 | MC4R barr conf 19 | MOR-DOR barr ag inactive
Cc1ccc(NC(=O)CSc2ccccc2NC(=O)c2ccccc2)cc1Cl	MC4R ag barr 13 | MC4R barr conf inactive | MOR-DOR barr ag 24
Oc1ccc(NCc2cccc(OCc3ccc(F)cc3)c2)cc1	none
O=C(Nc1ccc(Cl)cc1)OCc1cc(-c2ccccc2Cl)on1	MC4R ag barr 11 | MC4R barr conf 8.6 | MOR-DOR barr ag inactive
O=C(COC(=O)/C=C/c1cccc(Cl)c1)NC(=O)NCc1ccccc1	MC4R ag barr 11.4 | MC4R barr conf inactive | MOR-DOR barr ag inactive
CCN1CCN(Cc2ccc(NC(=O)c3cc(NC(=O)c4cc5cccc(OC)c5o4)cc(OC)c3)cc2C(F)(F)F)CC1	MC4R ag barr 28.6! | MC4R barr conf 37.0 | MOR-DOR barr ag inactive
N#C/C(=C/c1ccco1)c1nc2ccccc2s1	MC4R ag barr 9.6 | MC4R barr conf inactive | MOR-DOR barr ag inactive
CCCCN(CC)C(=O)CSc1nc2ccccc2c(=O)n1CC1COc2ccccc2O1 (configuration not stated)	none
CCOc1ncccc1C(=O)Nc1cccc(-c2nc3cccnc3s2)c1	MC4R ag barr 17 | MC4R barr conf inactive | MOR-DOR barr ag inactive
